Source: ChEMBL document CHEMBL3400011, “Canthinone alkaloids are novel protein tyrosine phosphatase 1B inhibitors” (Bioorg Med Chem Lett, 2015)

Columns and labels:
[1] = molecular target: T1, Tyrosine-protein phosphatase non-receptor type 1 (Homo sapiens) (UniProt P18031); assay: Inhibition of PTP1B (unknown origin) assessed as inhibition rate at 100 uM
T1 sequence (whole entry): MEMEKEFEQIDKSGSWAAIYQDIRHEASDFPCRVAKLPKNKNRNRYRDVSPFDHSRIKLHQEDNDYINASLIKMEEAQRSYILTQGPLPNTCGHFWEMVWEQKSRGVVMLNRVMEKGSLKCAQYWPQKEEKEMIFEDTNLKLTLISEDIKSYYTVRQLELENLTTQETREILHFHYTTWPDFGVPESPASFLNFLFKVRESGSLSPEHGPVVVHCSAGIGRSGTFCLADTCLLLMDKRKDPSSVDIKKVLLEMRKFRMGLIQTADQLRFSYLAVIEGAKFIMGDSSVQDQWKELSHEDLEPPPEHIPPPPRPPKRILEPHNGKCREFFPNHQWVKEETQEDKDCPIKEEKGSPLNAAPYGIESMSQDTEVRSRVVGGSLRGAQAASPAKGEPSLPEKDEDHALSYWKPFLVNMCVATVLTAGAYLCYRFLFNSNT
Outline: (§1)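 PTP1B enzymatic assay with RK-682 as the positive control. For the single-point screen, compounds were tested at a final 100 µM. For dose–response, inhibition was measured over a range of compound concentrations, and IC50 was obtained by regression analysis.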

HepG2 = assay: Induction of Akt phosphorylation in insulin-stimulated human HepG2 cells assessed as pAkt/Akt ratio at 50 uM after 5 mins by western blotting analysis relative to control; assay type: functional
Outline: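 HepG2 cells were treated with compound at 50 µM, then stimulated with insulin. pAkt was assessed by western blotting at 0 and 5 min after insulin. DMSO served as the negative control and sodium orthovanadate (200 µM) as the positive control. Values are expressed relative to control.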

[2] = molecular target: T2, Tyrosine-protein phosphatase non-receptor type 1 (Homo sapiens, UniProt P18031); assay: Inhibition of PTP1B (unknown origin); outline: as §1
T2 sequence (P18031 whole entry): T1 sequence (whole entry)

[3] = molecular target: T3, Tyrosine-protein phosphatase non-receptor type 11 (Homo sapiens) (UniProt Q06124); assay: Inhibition of SHP2 (unknown origin) assessed as inhibition rate at 75 uM
T3 sequence (whole entry): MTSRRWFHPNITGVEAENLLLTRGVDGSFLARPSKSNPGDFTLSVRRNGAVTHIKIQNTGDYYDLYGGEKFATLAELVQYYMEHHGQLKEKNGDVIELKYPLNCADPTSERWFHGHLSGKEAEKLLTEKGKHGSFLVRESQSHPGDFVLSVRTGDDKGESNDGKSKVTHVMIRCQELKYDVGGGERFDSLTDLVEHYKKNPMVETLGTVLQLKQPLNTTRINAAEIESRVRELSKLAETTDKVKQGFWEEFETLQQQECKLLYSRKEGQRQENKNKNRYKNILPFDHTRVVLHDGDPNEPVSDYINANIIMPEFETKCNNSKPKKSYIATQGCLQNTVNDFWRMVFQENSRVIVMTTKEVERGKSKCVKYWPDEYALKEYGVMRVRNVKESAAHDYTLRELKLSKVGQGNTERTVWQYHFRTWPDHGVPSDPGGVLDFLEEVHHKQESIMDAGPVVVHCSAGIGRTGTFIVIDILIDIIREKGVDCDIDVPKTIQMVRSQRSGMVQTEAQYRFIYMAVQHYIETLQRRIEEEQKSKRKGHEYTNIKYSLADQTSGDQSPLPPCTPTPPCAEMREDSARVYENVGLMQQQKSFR

[4] = molecular target: Tyrosine-protein phosphatase non-receptor type 6 (Homo sapiens) (UniProt P29350); assay: Inhibition of SHP1 (unknown origin) assessed as inhibition rate at 75 uM
Homo sapiens [5] = organism: Homo sapiens; assay: Ratio of inhibition rate for PTP1B (unknown origin) at 75 uM to inhibition rate for SHP1 (unknown origin) at 75 uM
Homo sapiens [6] = organism: Homo sapiens; assay: Ratio of inhibition rate for PTP1B (unknown origin) at 75 uM to inhibition rate for VHR (unknown origin) at 75 uM
[7] = molecular target: T1, Tyrosine-protein phosphatase non-receptor type 1 (Homo sapiens); assay: Inhibition of PTP1B (unknown origin) assessed as inhibition rate at 75 uM
Homo sapiens [8] = organism: Homo sapiens; assay: Ratio of inhibition rate for PTP1B (unknown origin) at 75 uM to inhibition rate for TCPTP (unknown origin) at 75 uM
[9] = molecular target: T2, Tyrosine-protein phosphatase non-receptor type 1; assay: Non-competitive inhibition of PTP1B (unknown origin) assessed as hydrolysis of para-nitrophenylphosphate by Lineweaver-Burk plot
Outline: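 Kinetic study of PTP1B varying both compound and p-nitrophenylphosphate substrate concentrations. Mode was read from Lineweaver–Burk plots. Slopes from those plots were replotted against compound concentration (secondary plot), and Ki was calculated from that plot.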

Homo sapiens [10] = organism: Homo sapiens; assay: Ratio of inhibition rate for PTP1B (unknown origin) at 75 uM to inhibition rate for SHP2 (unknown origin) at 75 uM
[11] = molecular target: T4, Tyrosine-protein phosphatase non-receptor type 2 (Homo sapiens) (UniProt P17706); assay: Inhibition of TCPTP (unknown origin) assessed as inhibition rate at 75 uM
T4 sequence (whole entry): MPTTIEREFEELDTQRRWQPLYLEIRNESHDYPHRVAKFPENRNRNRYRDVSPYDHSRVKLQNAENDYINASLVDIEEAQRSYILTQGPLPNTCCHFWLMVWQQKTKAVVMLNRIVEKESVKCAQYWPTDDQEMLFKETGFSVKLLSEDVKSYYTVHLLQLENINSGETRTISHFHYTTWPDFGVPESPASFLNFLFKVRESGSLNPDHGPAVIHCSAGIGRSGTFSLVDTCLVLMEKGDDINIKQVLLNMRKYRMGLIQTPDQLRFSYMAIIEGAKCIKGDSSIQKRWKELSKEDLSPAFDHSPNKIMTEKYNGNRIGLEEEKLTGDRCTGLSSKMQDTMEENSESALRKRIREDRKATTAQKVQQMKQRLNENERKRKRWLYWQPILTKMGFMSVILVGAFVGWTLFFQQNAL

[12] = molecular target: Dual specificity protein phosphatase 3 (Homo sapiens) (UniProt P51452); assay: Inhibition of VHR (unknown origin) assessed as inhibition rate at 75 uM
Sequence of Dual specificity protein phosphatase 3 (Homo sapiens) (P51452 whole entry, looked up): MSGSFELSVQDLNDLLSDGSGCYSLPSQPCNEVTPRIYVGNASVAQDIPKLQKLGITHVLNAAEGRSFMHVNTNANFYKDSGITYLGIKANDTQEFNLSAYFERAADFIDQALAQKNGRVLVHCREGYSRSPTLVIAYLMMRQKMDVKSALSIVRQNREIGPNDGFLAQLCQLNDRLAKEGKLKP

Sequence of Tyrosine-protein phosphatase non-receptor type 6 (Homo sapiens) (P29350 whole entry): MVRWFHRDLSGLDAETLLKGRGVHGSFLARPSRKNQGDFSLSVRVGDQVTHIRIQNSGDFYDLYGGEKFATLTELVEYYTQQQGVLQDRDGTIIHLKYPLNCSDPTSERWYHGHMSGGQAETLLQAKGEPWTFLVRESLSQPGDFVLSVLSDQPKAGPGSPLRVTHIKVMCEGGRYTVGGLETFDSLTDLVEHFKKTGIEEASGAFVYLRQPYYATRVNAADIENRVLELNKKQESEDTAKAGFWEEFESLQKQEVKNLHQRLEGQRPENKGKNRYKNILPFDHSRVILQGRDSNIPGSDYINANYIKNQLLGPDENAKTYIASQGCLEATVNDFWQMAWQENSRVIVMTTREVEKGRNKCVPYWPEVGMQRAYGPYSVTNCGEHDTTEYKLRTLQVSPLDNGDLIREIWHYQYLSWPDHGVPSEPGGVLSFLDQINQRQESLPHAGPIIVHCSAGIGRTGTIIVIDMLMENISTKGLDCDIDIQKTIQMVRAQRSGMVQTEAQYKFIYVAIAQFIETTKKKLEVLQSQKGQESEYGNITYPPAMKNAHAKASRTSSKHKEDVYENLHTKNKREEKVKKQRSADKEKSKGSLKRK

| SMILES | inhibition [1] | also measured |
| --- | --- | --- |
| Cn1c(=O)cc2c3ccccc3n3c(=O)ccc1c23 | 33.6% | – |
| COc1cnc(C(C)=O)c2[nH]c3ccccc3c12 | 21.6% | – |
| COc1c(O)c2nccc3c4cc(O)ccc4n(c1=O)c23 | 30.5% | – |
| COc1c(O)c2nccc3c4ccccc4n(c1=O)c23 | 55.9% | – |
| CCC1NC(C(=O)O)Cc2c1[nH]c1ccccc21 (configuration not stated) | 20.8% | – |
| Cc1nccc2c1[nH]c1ccccc12 | 7.7% | – |
| Oc1nccc2c1[nH]c1ccccc12 | 8.5% | – |
| CCCC1NC(C(=O)OC)Cc2c1[nH]c1ccccc21 (configuration not stated) | 7.9% | – |
| COc1c2n(C)ccc3c-2n(c(=O)c1=O)c1ccccc31 | 76.6% | – |
| OCc1nccc2c1[nH]c1ccccc12 | 17% | – |
| COc1cnc(C(OC)OC(C)=O)c2[nH]c3ccccc3c12 (configuration not stated) | 11.6% | – |
| CC(C)C1NC(C(=O)O)Cc2c1[nH]c1ccccc21 (configuration not stated) | 11.3% | – |
| COc1c(O)c(=O)n2c3ccccc3c3cc(=O)n(C)c1c32 | 26.3% | – |
| NC(=O)c1nccc2c1[nH]c1ccccc12 | 20.3% | – |
| COC(=O)/C=C/C(=O)c1ncc(OC)c2c1[nH]c1c(OC)cccc12 | 21% | – |
| Cc1c2[nH]c3ccccc3c2cc[n+]1[O-] | -3% | – |
| COc1cccc2c1[nH]c1c(CCC(OC)C(=O)c3nccc4c3[nH]c3ccccc34)ncc(OC)c12 (configuration not stated) | 44.1% | – |
| COC(=O)c1cc2c(cn1)[nH]c1ccccc12 | 23% | – |
| COc1c(O)c(=O)n2c3ccccc3c3ccnc1c32 | 42.8% | – |
| COc1cnc(C(=O)CC(CO)c2ncc(OC)c3c2[nH]c2ccccc23)c2[nH]c3ccccc3c12 (configuration not stated) | 33% | – |
| CCc1ncc(OC)c2c1[nH]c1ccccc12 | 16.1% | – |
| COn1c(=O)cc2c3ccccc3n3c(=O)ccc1c23 | 31.2% | – |
| COC(=O)c1cc2c([nH]c3ccccc32)c(C)n1 | 14.3% | – |
| CCn1ccc2c3n(c(=O)c(=O)cc1-3)c1cc(OC)ccc21 | 59.4% | – |

| SMILES | inhibition [1] | also measured |
| --- | --- | --- |
| COc1cccc2c1[nH]c1c(C(=O)CCC(=O)c3ncc(OC)c4c3[nH]c3c(OC)cccc34)ncc(OC)c12 | 43.8% | – |
| COC(=O)C1Cc2c([nH]c3ccccc23)CN1 (configuration not stated) | 21.3% | – |
| COc1c(OC(C)=O)c(=O)n2c3ccccc3c3cc(OC(C)=O)nc1c32 | 41.7% | – |
| COc1c(OC)c2c3c(cc[n+]2[O-])c2ccccc2n3c1=O | 14.8% | – |
| COc1c(OC)c2c3c(cc(=O)n2C)c2ccccc2n3c1=O | 34.4% | – |
| CCCCn1ccc2c3n(c(=O)c(=O)cc1-3)c1ccccc21 | 42% | – |
| C=Cc1ncc(OC)c2c1[nH]c1c(OC)cccc12 | 40.3% | – |
| COc1c(OC(C)=O)c(=O)n2c3ccccc3c3ccnc1c32 | 68.8% | – |
| COc1cc2nccc3c4ccccc4n(c1=O)c23 [5-METHOXYCANTHINONE] | – | pAkt/Akt ratio (HepG2): 1.3; IC50 [2]: 20.3 µM; inhibition [3]: 18.3%; inhibition [4]: 22.8%; Ratio (Homo sapiens [5]): 4; Ratio (Homo sapiens [6]): 3.3; inhibition [7]: 91%; Ratio (Homo sapiens [8]): 1.9; Ki [9]: 10.3 µM; Ratio (Homo sapiens [10]): 5; inhibition [11]: 48.4%; inhibition [12]: 27.5% |
| COc1cnc2ccc(=O)n3c4ccccc4c1c23 | 23.7% | – |
| CC(=O)c1nccc2c1[nH]c1ccccc12 | 25.1% | – |
| O=C(O)c1cc2c([nH]c3ccccc32)c(-c2cccc3c2OCO3)n1 | 19.8% | – |
| CCCC1NC(C(=O)O)Cc2c1[nH]c1ccccc21 (configuration not stated) | 46.9% | – |
| O=c1ccc2nccc3c4c(O)cccc4n1c23 | 50.6% | – |
| COc1cnc(C(O)CO)c2[nH]c3ccccc3c12 (configuration not stated) | 10.5% | – |
| COc1cnc(CCn2ccc3c4n(c(=O)c(=O)cc2-4)c2ccccc32)c2c1c1ccccc1n2OC | 43.9% | – |
| Cc1nc(C(=O)O)cc2c1[nH]c1ccccc12 | 18.2% | – |
| CCOC(=O)c1nccc2c1[nH]c1ccccc12 | 26.9% | – |
| CCC1NC(C(=O)c2ccccc2)Cc2c1[nH]c1ccccc21 (configuration not stated) | 4.7% | – |
| O=C(O)c1nccc2c1[nH]c1ccccc12 | 28.5% | – |
| O=C1NC(=O)c2[nH]c3ccccc3c2C1=O | 80.7% | – |
| CCCCn1ccc2c3n(c(=O)c(=O)c(OC)c1-3)c1ccccc21 | 11.7% | – |
| COC(=O)c1nccc2c1[nH]c1ccccc12 | 2.9% | – |
| COCCc1ncc(OC)c2c1[nH]c1c(OC)cccc12 | 28.6% | – |

| SMILES | inhibition [1] | also measured |
| --- | --- | --- |
| C(=C\c1nccc2c1[nH]c1ccccc12)/c1ccccc1 | 15% | – |
| CCc1ncc(OC)c2c1[nH]c1c(O)cccc12 | 27.1% | – |
| Cc1c2n(C)ccc3c-2n(c(=O)c1=O)c1ccccc31 | – | IC50 [2]: 24.7 µM; inhibition [3]: 23.3%; inhibition [4]: 24.4%; Ratio (Homo sapiens [5]): 3.8; Ratio (Homo sapiens [6]): 3.5; inhibition [7]: 92.1%; Ratio (Homo sapiens [8]): 1.9; Ki [9]: 19.9 µM; Ratio (Homo sapiens [10]): 3.8; inhibition [11]: 49.7%; inhibition [12]: 26.5% |
| O=c1ccc2nccc3c4ccccc4n1c23 | 15.3% | – |
| CCc1nc(C(=O)OC)cc2c1[nH]c1ccccc12 | 21.2% | – |
| O=c1c(CO)cc2nccc3c4ccccc4n1c23 | 33.8% | – |
| CCn1ccc2c3n(c(=O)c(=O)c(OC)c1-3)c1ccccc21 | 43.6% | – |
| O=C(O)C1Cc2c([nH]c3ccccc23)CN1 (configuration not stated) | 26% | – |
| C=Cc1ncc(OC)c2c3ccccc3n(OC)c12 | 33.5% | – |
| O=c1ccc2c3c(cc[n+]2[O-])c2ccccc2n13 | 50.9% | – |
| CCn1ccc2c3n(c(=O)c(=O)cc1-3)c1ccccc21 | 63.4% | – |
| COc1ccc2c3ccnc4ccc(=O)n(c2c1)c43 | 34.9% | – |
| O=Cc1nccc2c1[nH]c1ccccc12 | 9.8% | – |
| CC1NC(C(=O)O)Cc2c1[nH]c1ccccc21 (configuration not stated) | 21.3% | – |
| COc1c(OC)c2nccc3c4ccccc4n(c1=O)c23 | 26.5% | – |
| COc1cccc2c1[nH]c1c(CCn3ccc4c5n(c(=O)c(=O)cc3-5)c3ccccc43)ncc(OC)c12 | 48.5% | – |
| CCc1c2[nH]c3ccccc3c2cc[n+]1[O-] | 4.3% | – |
| COc1c(OC)c2nc(O)cc3c4ccccc4n(c1=O)c23 | 81.9% | – |
| COCc1c2[nH]c3ccccc3c2cc[n+]1[O-] | 59% | – |
| CCc1nccc2c1[nH]c1ccccc12 | 30.2% | – |
| COCc1nccc2c1[nH]c1ccccc12 | 27.4% | – |
| O=C(O)CCc1nccc2c1[nH]c1ccccc12 | 39.3% | – |
| O=c1c(O)cc2nccc3c4ccccc4n1c23 | 84.7% | – |
